Data: ChEMBL document CHEMBL1132289, “Novel potent and selective central 5-HT3 receptor ligands provided with different intrinsic efficacy. 2. Molecular basis of the intrinsic efficacy of arylpiperazine derivatives at the central 5-HT3 receptors” (J Med Chem, 1999)

Columns and labels:
[1] = molecular target: T1, Serotonin 3 (5-HT3) receptor (Rattus norvegicus) (UniProt P35563+Q9JJ16); experiment: Intrinsic efficacy against 5-hydroxytryptamine 3 receptor; A means pure agonist; type: functional; settings: filed as agonist
How it was run: (§1)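 Mouse neuroblastoma × rat glioma NG 108-15 cells grown 2 days in DMEM; washed, then incubated 10 min at 37 °C in guanidinium buffer B (135 mM NaCl, 10 mM guanidinium, pH 7.4) with […] [14C]guanidinium, 10 μM substance P, 1 μM 5-HT where indicated, eight drug concentrations; ice-cold choline wash, NaOH lysis, scintillation counting. Triplicates; EC50 (agonists/partial agonists) or IC50 (antagonists).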

[2] = molecular target: T2, Serotonin 3 (5-HT3) receptor (Rattus norvegicus, UniProt P35563+Q9JJ16); experiment: Inhibition of [3H]granisetron binding to 5-hydroxytryptamine 3 receptor (5-HT 3 receptor) of rat cortex and hippocampus tissue; type: tissue-based
T2 sequence (P35563 whole entry): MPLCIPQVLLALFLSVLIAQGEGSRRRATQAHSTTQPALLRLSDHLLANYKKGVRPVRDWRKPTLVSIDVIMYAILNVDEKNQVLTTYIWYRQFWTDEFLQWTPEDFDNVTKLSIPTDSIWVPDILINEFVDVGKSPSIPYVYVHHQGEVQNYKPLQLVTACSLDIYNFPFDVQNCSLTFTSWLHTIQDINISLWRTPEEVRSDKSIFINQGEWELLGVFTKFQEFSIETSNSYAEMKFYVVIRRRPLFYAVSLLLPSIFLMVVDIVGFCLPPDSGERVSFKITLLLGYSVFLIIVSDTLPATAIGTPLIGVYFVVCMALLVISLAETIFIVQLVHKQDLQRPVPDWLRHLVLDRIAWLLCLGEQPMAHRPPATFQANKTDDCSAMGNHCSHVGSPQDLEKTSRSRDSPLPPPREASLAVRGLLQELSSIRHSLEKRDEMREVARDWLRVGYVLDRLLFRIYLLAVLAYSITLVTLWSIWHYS
T2 sequence (Q9JJ16 whole entry): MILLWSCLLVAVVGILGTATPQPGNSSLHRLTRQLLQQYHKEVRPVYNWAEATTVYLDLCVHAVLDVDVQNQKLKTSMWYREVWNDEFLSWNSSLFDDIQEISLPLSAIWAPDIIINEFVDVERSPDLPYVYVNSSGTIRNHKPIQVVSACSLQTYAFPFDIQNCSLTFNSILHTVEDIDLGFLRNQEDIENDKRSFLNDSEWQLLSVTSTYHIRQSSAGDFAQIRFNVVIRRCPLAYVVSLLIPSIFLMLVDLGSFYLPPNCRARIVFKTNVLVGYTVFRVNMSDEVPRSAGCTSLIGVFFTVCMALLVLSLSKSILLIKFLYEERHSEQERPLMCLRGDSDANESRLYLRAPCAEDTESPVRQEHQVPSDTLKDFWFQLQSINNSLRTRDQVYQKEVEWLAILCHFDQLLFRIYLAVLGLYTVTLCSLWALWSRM

NG108-15 [3] = experiment: (§2) Quantitative effect on the [14C]guanidinium accumulation in NG 108-15 cells (mouse neuroblastoma and rat glioma hybrid cells); type: functional, cell-based; settings: Murinae
How it was run: (§3)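 NG 108-15 cells grown 2 days, washed, then exposed 10 min at 37 °C to buffer containing 10 mM guanidinium, [14C]guanidinium, 10 μM substance P, and/or 1 μM 5-HT, with eight drug concentrations. Cells lysed in NaOH, then scintillation counting. EC50 for agonists, IC50 for antagonists. Triplicate per concentration.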

[4] = molecular target: T1, Serotonin 3 (5-HT3) receptor (Rattus norvegicus); experiment: Intrinsic efficacy for rat 5-hydroxytryptamine 3 receptor; type: protein-complex assay; settings: filed as antagonist
NG108-15 [5] = experiment: as §2; type: functional, cell-based; settings: Murinae; remark: listed apart in the source
[6] = molecular target: T3, 5-hydroxytryptamine receptor 1A (Rattus norvegicus, UniProt P19327); experiment: Binding affinity against 5-hydroxytryptamine 1A receptor of rat hippocampus tissue.; type: tissue-based
T3 sequence (P19327 whole entry): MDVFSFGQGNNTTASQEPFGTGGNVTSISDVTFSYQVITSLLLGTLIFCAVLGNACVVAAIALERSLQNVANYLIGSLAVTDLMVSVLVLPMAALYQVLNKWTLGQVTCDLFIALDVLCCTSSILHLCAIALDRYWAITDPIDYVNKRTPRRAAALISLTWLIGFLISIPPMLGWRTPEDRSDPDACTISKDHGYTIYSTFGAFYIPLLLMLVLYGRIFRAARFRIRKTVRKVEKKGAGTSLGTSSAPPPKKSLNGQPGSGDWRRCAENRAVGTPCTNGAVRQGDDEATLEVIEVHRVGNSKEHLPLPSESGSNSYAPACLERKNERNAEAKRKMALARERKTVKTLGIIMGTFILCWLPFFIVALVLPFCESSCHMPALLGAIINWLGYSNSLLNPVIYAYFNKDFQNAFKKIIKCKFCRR
How it was run: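 Rat tissue homogenized in ice-cold 50 mM Tris HCl, resuspended in 50 mM Tris HCl pH 7.4. [3H]8-OH-DPAT 0.5 nM final, 4 mg tissue/sample, 0.5 mL incubation. Stopped by vacuum filtration through GF/B filters, scintillation counting. Mean ± SEM of three determinations.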

[7] = molecular target: Sodium-dependent serotonin transporter (Rattus norvegicus, UniProt P31652); experiment: Binding affinity towards Serotonin transporter was determined in rat forebrain membrane; type: cell membranes
Sodium-dependent serotonin transporter, sequence (P31652 whole entry): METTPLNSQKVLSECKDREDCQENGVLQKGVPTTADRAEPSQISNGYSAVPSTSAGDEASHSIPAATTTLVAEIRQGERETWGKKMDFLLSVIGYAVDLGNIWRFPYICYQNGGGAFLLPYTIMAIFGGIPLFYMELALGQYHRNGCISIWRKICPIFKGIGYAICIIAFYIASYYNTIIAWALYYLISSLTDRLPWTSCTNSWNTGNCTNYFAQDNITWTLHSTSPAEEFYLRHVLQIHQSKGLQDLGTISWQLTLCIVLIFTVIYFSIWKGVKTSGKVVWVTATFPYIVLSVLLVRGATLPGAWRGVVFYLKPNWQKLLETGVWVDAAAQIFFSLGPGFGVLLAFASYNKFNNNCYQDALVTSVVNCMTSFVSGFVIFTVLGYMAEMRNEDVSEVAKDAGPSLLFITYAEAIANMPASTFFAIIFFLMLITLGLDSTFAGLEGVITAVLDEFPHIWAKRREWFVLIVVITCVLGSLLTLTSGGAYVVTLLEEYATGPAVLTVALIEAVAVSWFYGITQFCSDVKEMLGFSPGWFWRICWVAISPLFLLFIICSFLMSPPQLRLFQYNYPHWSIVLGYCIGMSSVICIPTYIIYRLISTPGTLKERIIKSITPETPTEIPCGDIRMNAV
How it was run: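 Membranes stored at -80 °C. [3H]paroxetine 0.1 nM final, 2 mg tissue/sample, 2.0 mL, in 50 mM Tris HCl pH 7.4 with 120 mM NaCl and 5 mM KCl. Filters presoaked in 0.5% poly(ethylenimine). Mean ± SEM of three determinations.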

[8] = molecular target: T4, 5-hydroxytryptamine receptor 2A (Rattus norvegicus, UniProt P14842); experiment: Binding affinity against 5-hydroxytryptamine 2A receptor of rat pre-frontal cortex.
T4 sequence (P14842 whole entry): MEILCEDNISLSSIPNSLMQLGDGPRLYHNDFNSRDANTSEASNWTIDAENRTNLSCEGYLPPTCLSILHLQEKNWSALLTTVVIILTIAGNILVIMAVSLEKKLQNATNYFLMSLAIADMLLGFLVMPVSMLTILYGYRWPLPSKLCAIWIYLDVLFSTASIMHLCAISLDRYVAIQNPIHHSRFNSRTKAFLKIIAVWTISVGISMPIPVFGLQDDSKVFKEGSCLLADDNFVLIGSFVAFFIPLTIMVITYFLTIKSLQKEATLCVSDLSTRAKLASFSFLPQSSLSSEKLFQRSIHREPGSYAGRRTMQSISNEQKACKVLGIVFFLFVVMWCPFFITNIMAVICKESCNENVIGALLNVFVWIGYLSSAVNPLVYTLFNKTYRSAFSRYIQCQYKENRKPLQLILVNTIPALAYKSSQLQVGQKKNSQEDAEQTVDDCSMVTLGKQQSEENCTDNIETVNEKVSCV
How it was run: (§4)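 Membranes incubated with [3H]ketanserin 0.5 nM final, 8 mg tissue/sample, 0.5 mL, 50 mM Tris HCl pH 7.7. Filtration through GF/B filters, then scintillation counting. […] Mean ± SEM of three determinations.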

[9] = molecular target: T2, Serotonin 3 (5-HT3) receptor; experiment: Inhibition of [3H]granisetron binding to 5-hydroxytryptamine 3 receptor of rat cortical membrane
[10] = molecular target: T5, 5-hydroxytryptamine receptor 2C (Rattus norvegicus, UniProt P08909); experiment: Binding affinity against 5-hydroxytryptamine 2C receptor of rat cortex.
T5 sequence (P08909 whole entry): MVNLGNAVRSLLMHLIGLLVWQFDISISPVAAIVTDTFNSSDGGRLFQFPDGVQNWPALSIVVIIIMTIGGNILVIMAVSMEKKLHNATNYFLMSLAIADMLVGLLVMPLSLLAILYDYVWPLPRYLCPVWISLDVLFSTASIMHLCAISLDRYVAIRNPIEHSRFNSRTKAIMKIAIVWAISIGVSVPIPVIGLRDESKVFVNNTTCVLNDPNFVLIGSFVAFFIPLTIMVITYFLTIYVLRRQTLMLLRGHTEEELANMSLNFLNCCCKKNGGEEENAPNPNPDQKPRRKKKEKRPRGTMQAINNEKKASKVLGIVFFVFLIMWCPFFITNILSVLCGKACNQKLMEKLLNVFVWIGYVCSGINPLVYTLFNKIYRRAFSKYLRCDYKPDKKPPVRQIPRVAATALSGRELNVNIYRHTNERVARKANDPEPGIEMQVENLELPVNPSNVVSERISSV

[11] = molecular target: T6, 5-hydroxytryptamine receptor 1B (Rattus norvegicus, UniProt P28564); experiment: Binding affinity against 5-hydroxytryptamine 1B receptor of rat striatum.; type: tissue-based
T6 sequence (P28564 whole entry): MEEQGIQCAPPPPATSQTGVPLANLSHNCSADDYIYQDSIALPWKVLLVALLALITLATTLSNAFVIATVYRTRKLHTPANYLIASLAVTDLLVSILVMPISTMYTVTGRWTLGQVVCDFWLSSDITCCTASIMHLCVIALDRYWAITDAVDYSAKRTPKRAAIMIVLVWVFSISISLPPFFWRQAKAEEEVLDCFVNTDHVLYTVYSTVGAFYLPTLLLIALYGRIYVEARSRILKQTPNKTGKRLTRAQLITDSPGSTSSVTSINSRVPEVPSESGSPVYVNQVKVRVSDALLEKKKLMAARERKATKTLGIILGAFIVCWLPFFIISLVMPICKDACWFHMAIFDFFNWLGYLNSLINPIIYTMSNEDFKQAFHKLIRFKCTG

[12] = molecular target: T1, Serotonin 3 (5-HT3) receptor (Rattus norvegicus); experiment: Intrinsic efficacy against 5-hydroxytryptamine 3 receptor; PA means partial agonist; type: functional; settings: filed as partial agonist; how it was run: as §3
[13] = molecular target: T5, 5-hydroxytryptamine receptor 2C; experiment: Binding affinity against 5-hydroxytryptamine 2C receptor of rat cortex; type: tissue-based
[14] = molecular target: T4, 5-hydroxytryptamine receptor 2A; experiment: Binding affinity against 5-hydroxytryptamine 2A receptor of rat pre-frontal cortex; type: tissue-based; how it was run: as §4
[15] = molecular target: T6, 5-hydroxytryptamine receptor 1B; experiment: Binding affinity against 5-hydroxytryptamine 1B receptor of rat striatum; type: tissue-based
How it was run: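 [3H]5-HT 2.3 nM final, 14 mg tissue/sample, 1.0 mL, in 50 mM Tris HCl pH 7.7 with 10 μM pargyline, 4 mM CaCl2 and 0.1% ascorbic acid. Filtration through GF/B filters, scintillation counting. […] Mean ± SEM of three determinations.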

NG108-15 [16] = experiment: Quantitative effect on the [14C]guanidinium accumulation in NG 108-15 cells.; type: functional, cell-based; settings: Murinae; how it was run: as §1

CN1CCN(c2nccc3c2CCc2ccccc2-3)CC1
Intrinsic efficacy [1]: Agonist
Ki [2]: 16 nM
EC50 (NG108-15 [3]): 7 nM

CN1CCN(c2nc3c(c4c2CCc2ccccc2-4)CCCC3)CC1
Ki [2]: 2300 nM

CN1CCN(c2nc3ccccc3c3c2CC2CCC3C2)CC1 (stereo not drawn)
Intrinsic efficacy [4]: Antagonist
IC50 (NG108-15 [5]): 8 nM

CN1CCN(c2nc3ccccc3c3c2CCc2sccc2-3)CC1
Intrinsic efficacy [4]: Antagonist
Ki [6]: 12000 nM
Ki [7]: 4600 nM
Ki [8]: 3100 nM
IC50 (NG108-15 [5]): 62 nM
Ki [9]: 5.7 nM
Ki [10]: 420000 nM
Ki [11]: 1500 nM

CN1CCN(c2nc3c(c4c2CSc2ccccc2-4)CCCC3)CC1
Ki [2]: 2700 nM

CN1CCN(c2cc(C34C[C@H]5C[C@@H](C3)C[C@@H](C4)C5)c3ccccc3n2)CC1
Intrinsic efficacy [4]: Antagonist
IC50 (NG108-15 [5]): 80 nM
Ki [2]: 80 nM

CN1C2CCCC1CC(NC(=O)c1nn(C)c3ccccc13)C2 (stereo not drawn)
Intrinsic efficacy [4]: Antagonist

c1ccc2nc(N3CCNCC3)ccc2c1
Intrinsic efficacy [1]: Agonist

CN1CCN(c2nc3ccccc3c3c2CCC2CCCCC32)CC1 (stereo not drawn)
Intrinsic efficacy [4]: Antagonist
IC50 (NG108-15 [5]): 250 nM
Ki [9]: 29 nM

CCCN(CCC)C(=O)c1c(N2CCN(C)CC2)nc2cccc3c2c1-c1ccccc1-3
Ki [2]: 3 nM
Intrinsic efficacy [12]: Partial agonist

CN1CCN(c2nc3ccccc3c(-c3ccccc3)c2COC(=O)c2ccccc2)CC1
Intrinsic efficacy [4]: Antagonist
Ki [6]: 4100 nM
Ki [7]: 1100 nM
Ki [13]: 31 nM
Ki [14]: > 10000 nM
IC50 (NG108-15 [5]): 9 nM
Ki [2]: 8.8 nM
Ki [15]: 7600 nM

CCOC(=O)c1c(N2CCN(C)CC2)nc2cccc3c2c1-c1ccccc1-3
Ki [2]: 3.9 nM

c1ccc2c(c1)ccc1c(N3CCOCC3)nccc12
Ki [2]: 4900 nM

CN1CCN(c2nc3ccccc3c3c2CSc2ccccc2-3)CC1
Ki [9]: 19 nM

CN1CCN(c2nc3ccccc3c3c2CCc2ccccc2-3)CC1
Intrinsic efficacy [4]: Antagonist
IC50 (NG108-15 [5]): 4.6 nM
Ki [2]: 4.2 nM

CN1CCN(c2nccc3c2ccc2ccccc23)CC1
Intrinsic efficacy [1]: Agonist
Ki [2]: 29 nM
EC50 (NG108-15 [3]): 30 nM

CCCCOC(=O)c1c(N2CCN(C)CC2)nc2cccc3c2c1-c1ccccc1-3
Ki [2]: 78 nM

CN1CCN(c2nc3ccccc3c3c2ccc2ccccc23)CC1
Ki [9]: 46 nM

CN1CCN(c2nc3ccccc3c3c2C(=O)c2ccccc2-3)CC1
Intrinsic efficacy [4]: Antagonist
IC50 (NG108-15 [5]): 139 nM
Ki [2]: 20 nM

CN1CCN(c2nc3ccccc3c3ccccc23)CC1
Intrinsic efficacy [1]: Agonist
EC50 (NG108-15 [3]): 10 nM

NCCc1c[nH]c2ccc(O)cc12 [SEROTONIN]
Intrinsic efficacy [1]: Agonist
EC50 (NG108-15 [16]): 298 nM

CN1CCN(c2cc3c4c(cccc4n2)-c2ccccc2-3)CC1
Ki [6]: 24000 nM
Ki [7]: 1600 nM
Ki [13]: > 10000 nM
Ki [14]: 13000 nM
Ki [2]: 1.8 nM
Ki [15]: 640 nM
EC50 (NG108-15 [3]): 12 nM
Intrinsic efficacy [12]: Partial agonist

CN1CCN(c2nc3ccccc3c3c2CCCC3)CC1
EC50 (NG108-15 [3]): 0.25 nM
Intrinsic efficacy [12]: Partial agonist

c1ccc2c(c1)CCc1c(N3CCOCC3)nc3ccccc3c1-2
Ki [9]: > 5300 nM

CN1CCN(c2ccnc3c2ccc2ccccc23)CC1
Ki [2]: 490 nM
